Assay results published in ChEMBL document CHEMBL1135527, “Synthesis and evaluation of 2'-substituted 4-(4'-carboxy- or 4'-carboxymethylbenzylidene)-N-acylpiperidines: highly potent and in vivo active steroid 5alpha-reductase type 2 inhibitors” (J Med Chem, 2002).
pIC50: −log10 of the molar value.

What was measured:
[1] = target: T1, 3-oxo-5-alpha-steroid 4-dehydrogenase 1 (Homo sapiens) (UniProt P18405); experiment: Inhibition of Steroid 5-alpha-reductase type I of human DU 145 prostatic tumor cell line, at 10 uM
T1 sequence (whole entry): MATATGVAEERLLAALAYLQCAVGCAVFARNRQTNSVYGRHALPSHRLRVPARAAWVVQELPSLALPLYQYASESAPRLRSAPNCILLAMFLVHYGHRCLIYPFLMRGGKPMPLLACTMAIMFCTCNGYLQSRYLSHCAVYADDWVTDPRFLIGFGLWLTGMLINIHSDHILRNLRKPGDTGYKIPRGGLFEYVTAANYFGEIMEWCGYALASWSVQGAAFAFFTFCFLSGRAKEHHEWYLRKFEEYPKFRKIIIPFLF
How it was run: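 Intact DU145 cells (type 1 source) seeded at 180 000/well and left to adhere overnight. Compound added in DMSO to complete medium, then 6 h at 37 °C in 5% CO2 with [³H]androstenedione, 5 nM. Medium extracted twice with ether, steroids separated by radio-HPLC. Product formed expressed as % of triplicate no-inhibitor controls; screened at 10 μM.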

[2] = target: T2, 3-oxo-5-alpha-steroid 4-dehydrogenase 2 (Homo sapiens, UniProt P31213); experiment: Inhibition of Steroid 5-alpha-reductase type 2 from human benign prostatic hyperplasia (BPH) tissue
T2 sequence (P31213 whole entry): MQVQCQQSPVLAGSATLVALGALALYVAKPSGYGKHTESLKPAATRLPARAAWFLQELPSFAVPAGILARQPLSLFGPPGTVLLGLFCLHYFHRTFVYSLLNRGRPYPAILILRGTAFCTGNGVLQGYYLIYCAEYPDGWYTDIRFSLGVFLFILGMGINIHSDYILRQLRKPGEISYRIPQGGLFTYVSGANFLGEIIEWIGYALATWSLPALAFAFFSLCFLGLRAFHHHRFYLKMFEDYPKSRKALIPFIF
How it was run: (§1)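 Human BPH prostate 105000g pellet (nuclei, mitochondria, microsomes) prepared in citrate buffer pH 5.5. Incubation of about 125 μg protein for 30 min at 37 °C in 40 mM citrate pH 5.5 with 100 μM NADPH, 0.21 μM [1,2-³H]testosterone and 2% DMSO. Reaction stopped with NaOH, steroids extracted with ether, T/DHT separated by radio-HPLC. Single 10 μM test or IC50; duplicates.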

[3] = target: T3, 3-oxo-5-alpha-steroid 4-dehydrogenase 1 (Rattus norvegicus, UniProt P24008); experiment: Inhibition of Steroid 5-alpha-reductase type I from rat ventral prostate (RVP); type: tissue-based, Prostate gland
T3 sequence (P24008 whole entry): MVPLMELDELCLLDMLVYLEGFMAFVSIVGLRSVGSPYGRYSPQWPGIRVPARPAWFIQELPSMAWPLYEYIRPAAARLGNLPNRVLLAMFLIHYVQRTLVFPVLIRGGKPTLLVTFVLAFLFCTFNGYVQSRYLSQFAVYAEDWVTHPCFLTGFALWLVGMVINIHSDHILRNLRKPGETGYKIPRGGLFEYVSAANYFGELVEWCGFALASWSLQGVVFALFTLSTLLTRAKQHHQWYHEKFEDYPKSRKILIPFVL
How it was run: (§2)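 Rat ventral prostate 105000g pellet made in 20 mM phosphate pH 6.6 with […] and 1 mM DTT at 0–4 °C. About 250 μg protein incubated 30 min at 37 °C in 40 mM phosphate pH 6.6 with 200 μM NADPH, 0.21 μM [1,2-³H]testosterone and 2% DMSO. Ether extraction, radio-HPLC of T and DHT. % inhibition at 10 μM or IC50; duplicates.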

[4] = target: T4, 3-oxo-5-alpha-steroid 4-dehydrogenase 2 (Rattus norvegicus, UniProt P31214); experiment: (§3) Inhibition of Steroid 5-alpha-reductase type 2 of rat ventral prostate (RVP); type: tissue-based, Prostate gland
T4 sequence (P31214 whole entry): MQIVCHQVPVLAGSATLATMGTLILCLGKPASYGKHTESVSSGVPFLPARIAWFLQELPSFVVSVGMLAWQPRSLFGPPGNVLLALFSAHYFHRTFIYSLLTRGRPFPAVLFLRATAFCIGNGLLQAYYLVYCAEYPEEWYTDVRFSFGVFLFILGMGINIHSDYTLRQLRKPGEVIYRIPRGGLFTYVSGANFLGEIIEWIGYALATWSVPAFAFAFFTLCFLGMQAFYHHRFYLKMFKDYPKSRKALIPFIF
How it was run: (§4)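 Type 2 source: rat ventral prostate homogenized in citrate buffer pH 5.5, 105000g pellet. About 250 μg protein incubated 30 min at 37 °C in 40 mM citrate pH 5.5 with 200 μM NADPH, 0.21 μM [1,2-³H]testosterone and 2% DMSO. NaOH stop, ether extraction, radio-HPLC of T/DHT. Result given as % inhibition at 10 μM or IC50, run in duplicate.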

[5] = target: T5, 3-oxo-5-alpha-steroid 4-dehydrogenase 2 (Rattus norvegicus) (UniProt P31214); experiment: as §3; parameters: concentration or dose not given beside the values; details: Prostate gland, concentration not given here; how it was run: as §4
T5 sequence (whole entry): T4 sequence (P31214 whole entry)

[6] = target: T6, 3-oxo-5-alpha-steroid 4-dehydrogenase 1 (Rattus norvegicus) (UniProt P24008); experiment: Inhibition of Steroid 5-alpha-reductase type I of rat ventral prostate (RVP); type: tissue-based; parameters: concentration or dose not given beside the values; details: Prostate gland, concentration not given here; how it was run: as §2
T6 sequence (whole entry): T3 sequence (P24008 whole entry)

[7] = target: T7, 3-oxo-5-alpha-steroid 4-dehydrogenase 2 (Homo sapiens) (UniProt P31213); experiment: Percent of inhibition at 10 benign prostatic hyperplasia (BPH) tissue; details: concentration not given here; how it was run: as §1
T7 sequence (whole entry): T2 sequence (P31213 whole entry)

[8] = tested on: Rattus norvegicus; experiment: Mean percentage of inhibition of the T-induced hypertrophic response was calculated according to the equation %inhibition = 100 x (Ct-D)/(Ct-Cc) at a dose 12.2 mg/kg by subcutaneous administration; type: functional; details: sc
How it was run: (§5)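 Male rats castrated at 21 days old by scrotal incision under ether anaesthesia; eight groups of eight. One week later, testosterone propionate 1 mg/kg and test agent or vehicle in oil given once daily for 4 days. Testosterone and test agent were given by separate sc injections, or the test agent was given orally. Test doses 11.3–12.2 mg/kg, 10 times equimolar to finasteride 1 mg/kg.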

[9] = tested on: Rattus norvegicus; experiment: In vivo ventral prostate weights in juvenile castrated rats treated with testosterone propionate (11.3 mg/kg) compound, by subcutaneous administration; type: functional, Prostate gland; how it was run: as §5
[10] = tested on: Rattus norvegicus; experiment: Mean percentage of inhibition of the T-induced hypertrophic response was calculated according to the equation %inhibition = 100 x (Ct-D)/(Ct-Cc) at a dose 1 mg/kg by subcutaneous administration; type: functional; details: sc; how it was run: as §5
[11] = tested on: Rattus norvegicus; experiment: In vivo ventral prostate weights in juvenile castrated rats treated with testosterone propionate (11.3 mg/kg) + compound, by subcutaneous administration; type: functional, Prostate gland
[12] = tested on: Rattus norvegicus; experiment: In vivo ventral prostate weights in juvenile castrated rats treated with testosterone propionate (1 mg/kg); type: functional, Prostate gland; how it was run: as §5
[13] = target: 3-oxo-5-alpha-steroid 4-dehydrogenase 2 (Homo sapiens, UniProt P31213); experiment: In vitro inhibitory activity against Steroid 5-alpha-reductase type 2 of human benign prostatic hyperplasia (BPH) tissue; how it was run: as §1
[14] = target: T3, 3-oxo-5-alpha-steroid 4-dehydrogenase 1; experiment: In vitro inhibitory activity against Steroid 5-alpha-reductase type I of rat ventral prostate (RVP); type: tissue-based, Prostate gland; how it was run: as §2

SMILES | inhibition [1] [%] | pIC50 [2] | inhibition [5] [%] | inhibition [6] [%] | further results
O=C(O)c1ccc(C=C2CCN(C(=O)C34CC5CC(CC(C5)C3)C4)CC2)c(F)c1 | 20 | 6.68 | – | – | pIC50 [3]: 5.57; pIC50 [4]: 5.46
O=C(O)c1ccc(OC2CCN(C(=O)C34CC5CC(CC(C5)C3)C4)CC2)cc1 | 7 | 6.37 | 21 | 18 | –
O=C(O)c1cccc(C=C2CCN(C(=O)C(c3ccccc3)c3ccccc3)CC2)c1 | 6 | – | 43 | 49 | inhibition [7]: 57%
O=C(O)c1ccc(C=C2CCN(C(=O)C(C3CCCCC3)C3CCCCC3)CC2)c(F)c1 [listing 1 of 2 here] | 12 | – | – | – | –
COc1cc(C(=O)O)ccc1C=C1CCN(C(=O)C(C2CCCCC2)C2CCCCC2)CC1 | 5 | 6.89 | 43 | 55 | –
CCC(=O)O[C@H]1CC[C@H]2[C@@H]3CCC4=CC(=O)CC[C@]4(C)[C@H]3CC[C@]12C.O=C(O)Cc1ccc(C=C2CCN(C(=O)C(C3CCCCC3)C3CCCCC3)CC2)c(F)c1 | – | – | – | – | inhibition in vivo at 12.2 mg/kg [8]: 55%; Weight [9]: 26.4 (mg of prostate) (100g of body weight)-1
CC(C)(C)NC(=O)C1CC[C@@]2(C)[C@@H]3CC[C@H]4NC(=O)C=C[C@]4(C)[C@H]3CC[C@]12C.CCC(=O)O[C@H]1CC[C@H]2[C@@H]3CCC4=CC(=O)CC[C@]4(C)[C@H]3CC[C@]12C (stereo partly specified) | – | – | – | – | inhibition in vivo at 1 mg/kg [10]: 76%; Weight [11]: 20.5 (mg of prostate) (100g of body weight)-1
O=C(O)c1ccc(C=C2CCN(C(=O)C(C3CCCCC3)C3CCCCC3)CC2)cc1 | 46 | – | – | 51 | –
CCC(=O)O[C@H]1CC[C@H]2[C@@H]3CCC4=CC(=O)CC[C@]4(C)[C@H]3CC[C@]12C [TESTOSTERONE PROPIONATE] | – | – | – | – | Weight [12]: 41.6 (mg of prostate) (100g of body weight)-1
O=C(O)c1ccc(C=C2CCN(C(=O)C(c3ccccc3)c3ccccc3)CC2)c(F)c1 | 2 | 6.39 | – | – | pIC50 [3]: 5.96; pIC50 [4]: 5.96
O=C(O)Cc1ccc(C=C2CCN(C(=O)C(c3ccccc3)c3ccccc3)CC2)cc1 | – | – | 63 | – | pIC50 [3]: 5.35; pIC50 [13]: 7.12
O=C(O)c1ccc(C=C2CCN(C(=O)C(C3CCCCC3)C3CCCCC3)CC2)c(F)c1 [listing 2 of 2 here] | – | 7.96 | – | – | pIC50 [14]: 5.74; pIC50 [4]: 5.52
O=C(O)c1ccc(OC2CCN(C(=O)C(c3ccccc3)c3ccccc3)CC2)cc1 | – | – | 58 | 62 | pIC50 [13]: 5.89
O=C(O)c1ccc(C=C2CCN(C(=O)C(c3ccccc3)c3ccccc3)CC2)cc1 | 26 | 6.28 | – | – | pIC50 [3]: 5.47; pIC50 [4]: 6.43
